Assay results: PubChem BioAssay
Calls of active or inactive are those of the source.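 How the source made its calls, unless noted: active means GFP response above 150% of the DMSO level; inconclusive means fewer than 70 events counted for a yeast strain; inactive means the rest.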

Assays:
[1] = RPL19A-GFP modulators, yeast TOR pathway, confirmation, cell-based, S. cerevisiae, flow cytometry, cherry picks, mother/daughter gates (AID 2270;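 active means GFP response below 50% of the DMSO control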); details: S. cerevisiae RPL19A-GFP strain, 3 h, at 10 µM, stronger effect = lower value, 100 = same GFP as DMSO wells
[2] = LAP4-GFP expression modulators in yeast, confirmation, cell-based, cherry picks, flow cytometry, mother/daughter gates (AID 2271;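 active means GFP response above 150% of the DMSO control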;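 further: ratio of sample to DMSO plate mean so 100% equals DMSO level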); details: S. cerevisiae LAP4-GFP strain, 3 h, at 10 µM, stronger effect = higher value, 100 means same as DMSO control
Outline: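 Test system: GFP-fusion yeast strain / Amount: 0.2 OD600 cells / Buffer or medium: SC medium / Dosing: 10 µM single dose / Incubation: compound exposure 3 h at 30 °C, end-over-end rotation / Detection: HT flow cytometry, GFP fluorescence channel / Evaluation: median GFP fluorescence as percent of plate-mean DMSO wells / Control set: DMSO-only negative wells, rapamycin 400 ng/mL positive wells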

[3] = modulators of MEP2-GFP levels in yeast, confirmation, S. cerevisiae, flow cytometry GFP, cherry picks (AID 2272;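 active means GFP response above 150% of the DMSO control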;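 further: ratio of well signal to plate DMSO mean so 100% equals DMSO level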); details: S. cerevisiae MEP2-GFP strain, 3 h, at 10 µM, stronger effect = higher value
[4] = AGP1-GFP expression modulators, hit retest, confirmation, cell-based, flow cytometry, S. cerevisiae, cherry picks (AID 2273);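 further: median GFP channel fluorescence over the whole cell population gate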; details: S. cerevisiae AGP1-GFP strain, 3 h, at 10 µM
[5] = modulators of CIT2-GFP expression in yeast, confirmation, S. cerevisiae, GFP fusion, cherry picks, mother/daughter gates (AID 2274); details: S. cerevisiae CIT2-GFP strain, flow cytometry, 3 h, at 10 µM, stronger effect = higher value
[6] = measured here: daughter cell gate
[7] = measured here: mother cell gate
[8] = measured here: daughter cell gate response
[9] = measured here: mother cell gate response

| Structure (SMILES) | GFP response vs DMSO [1] | GFP response vs DMSO [1, 6] | GFP response vs DMSO [1, 7] | GFP response relative to DMSO [2] | GFP response relative to DMSO [2, 8] | GFP response relative to DMSO [2, 9] | GFP response vs DMSO [3] | GFP response, % of DMSO [4] | GFP response, % of DMSO [5] | GFP response, % of DMSO [5, 6] | GFP response, % of DMSO [5, 7] |
| --- | --- | --- | --- | --- | --- | --- | --- | --- | --- | --- | --- |
| Cc1ccc(/C=C2\SC(=S)N(CC3CCCO3)C2=O)o1 (centres undefined) | 93.8% (inactive) | 94.2% | 93.5% | 189% (active) | 167% | 194% | 143% (inactive) | 100% (inactive) | 98.6% (inactive) | 97.6% | 98.2% |
| COc1ccc(C(=O)Nc2c(N)nc[nH]c2=O)cc1 | 102% (inactive) | 99.3% | 99% | 97% (inactive) | 97.5% | 97.3% | 105% (inactive) | 103% (inactive) | 105% (inactive) | 103% | 102% |
| CCOC(=O)c1sc(NC(=O)CN2C(=O)c3cccc4cccc(c34)C2=O)nc1C | 96.6% (inactive) | 98.1% | 96.9% | 87.6% (inactive) | 86.4% | 87.6% | 100% (inactive) | 98.3% (inactive) | 98.3% (inactive) | 101% | 97.3% |
| CCSc1nnc(NC(=O)c2ccccn2)s1 | 101% (inactive) | 100% | 99.8% | 257% (active) | 223% | 254% | 122% (inactive) | 93.8% (inactive) | 97.8% (inactive) | 104% | 91% |
| CCCc1[nH]nc2c1C(c1cc(OC)ccc1F)C(C#N)=C(N)O2 (centres undefined) | 98% (inactive) | 99.3% | 97.7% | 101% (inactive) | 101% | 100% | 96.8% (inactive) | 101% (inactive) | 105% (inactive) | 103% | 104% |
| Cc1ccc(C(=O)/C=C/C(=O)c2ccc(C)cc2)cc1 | 103% (inactive) | 104% | 97.7% | 195% (active) | 190% | 201% | 101% (inactive) | 111% (inactive) | 95.9% (inactive) | 100% | 84.8% |
| O=[N+]([O-])c1ccc(Sc2ccccc2)nc1 | 97.8% (inactive) | 97.3% | 98% | 104% (inactive) | 104% | 105% | 108% (inactive) | 105% (inactive) | 101% (inactive) | 101% | 103% |
| COc1cccc(NC(=O)/C=C/c2ccc([N+](=O)[O-])cc2)c1 | 96% (inactive) | 97.6% | 93.2% | 102% (inactive) | 101% | 104% | 109% (inactive) | 95.7% (inactive) | 88.6% (inactive) | 90.2% | 88.2% |
| CCOC(=O)C1=C(C)N=C2SC(C(=O)OC)=CC(=O)N2C1c1ccc(F)cc1 (centres undefined) | 103% (inactive) | 101% | 100% | 119% (inactive) | 110% | 124% | 91.3% (inactive) | 90.2% (inactive) | 96.5% (inactive) | 94.8% | 94.4% |
| CC(C)(C)NC(=O)c1ccccc1-c1nc(-c2ccccc2Cl)no1 | 94.8% (inactive) | 95.9% | 93.2% | 99.5% (inactive) | 99.1% | 99.4% | 107% (inactive) | 97.3% (inactive) | 93% (inactive) | 92% | 93.2% |
| COc1cc(C)c(C)cc1S(=O)(=O)N1CCCCC1c1cccnc1 (centres undefined) | 98.4% (inactive) | 98.8% | 99.2% | 102% (inactive) | 105% | 99.5% | 99.5% (inactive) | 100% (inactive) | 96.4% (inactive) | 100% | 95.6% |
| CN1CCc2c(sc3c2C(=O)NC(c2ccc4c(c2)OCO4)N3)C1 (centres undefined) | 98.4% (inactive) | 99.8% | 98.5% | 96.5% (inactive) | 95% | 98.5% | 106% (inactive) | 102% (inactive) | 102% (inactive) | 102% | 99.1% |
| CCCCOc1ccc(C(=O)N2CCN(c3ccc(N4CCOCC4)nn3)CC2)cc1 | 97.4% (inactive) | 99.1% | 94.9% | 97.9% (inactive) | 97.6% | 97.2% | 98.3% (inactive) | 97.2% (inactive) | 98.3% (inactive) | 101% | 98.5% |
| O=C(CSc1cccc[n+]1[O-])c1cc2ccccc2o1 | 104% (inactive) | 107% | 103% | 138% (inactive) | 126% | 137% | 109% (inactive) | 97.2% (inactive) | 107% (inactive) | 111% | 104% |
| C=CCOc1ccc(/C=C2\N=C(C)OC2=O)cc1OC | 105% (inactive) | 107% | 103% | 137% (inactive) | 136% | 136% | 119% (inactive) | 94.5% (inactive) | 103% (inactive) | 106% | 99.7% |
| COc1ccccc1/C=C/C=N/NC(=O)c1cccs1 | 97.8% (inactive) | 97.3% | 97.5% | 99.8% (inactive) | 95.6% | 102% | 107% (inactive) | 100% (inactive) | 99.1% (inactive) | 96.5% | 97.7% |
| CC(C)(C)NC(=O)CN(C(=O)CCC(=O)Nc1nccs1)c1ccc(F)cc1 | 101% (inactive) | 100% | 101% | 98.2% (inactive) | 95.9% | 98.4% | 105% (inactive) | 101% (inactive) | 102% (inactive) | 99.2% | 101% |

| Structure (SMILES) | GFP response vs DMSO [1] | GFP response vs DMSO [1, 6] | GFP response vs DMSO [1, 7] | GFP response relative to DMSO [2] | GFP response relative to DMSO [2, 8] | GFP response relative to DMSO [2, 9] | GFP response vs DMSO [3] | GFP response, % of DMSO [4] | GFP response, % of DMSO [5] | GFP response, % of DMSO [5, 6] | GFP response, % of DMSO [5, 7] |
| --- | --- | --- | --- | --- | --- | --- | --- | --- | --- | --- | --- |
| CCCCCn1c(=O)c(C(=O)OCC)c(O)c2ccccc21 | 97.6% (inactive) | 96.1% | 99.7% | 99.2% (inactive) | 96% | 100% | 102% (inactive) | 90% (inactive) | 92.6% (inactive) | 89.9% | 93.8% |
| CC(=O)Oc1oc(-c2ccccc2)nc1C=Nc1ccccc1 | 102% (inactive) | 101% | 98.6% | 126% (inactive) | 119% | 130% | 97.2% (inactive) | 95.2% (inactive) | 90.3% (inactive) | 92.3% | 89.3% |
| Cc1cc(-n2nc(C)cc2C)n2ncc(-c3ccccc3)c2n1 | 105% (inactive) | 101% | 106% | 95.7% (inactive) | 95.9% | 96.2% | 103% (inactive) | 102% (inactive) | 97.3% (inactive) | 95.6% | 98.1% |
| CCN(CC)S(=O)(=O)c1ccc(O)c(C(=O)OCC(=O)NC2CCCC2)c1 | 99.2% (inactive) | 97.9% | 99.5% | 98.2% (inactive) | 97.5% | 97.3% | 96.8% (inactive) | 102% (inactive) | 105% (inactive) | 103% | 103% |
| COc1cccc(NC(=O)c2ccc3c(c2)CCCC3)c1 | 101% (inactive) | 98.4% | 102% | 96.2% (inactive) | 97.2% | 99.3% | 97.8% (inactive) | 90.6% (inactive) | 103% (inactive) | 101% | 102% |
| COC(=O)c1ccc(/C=C/C(=O)c2ccc(OC)c(OC)c2)cc1 | 101% (inactive) | 101% | 99.6% | 113% (inactive) | 110% | 117% | 104% (inactive) | 102% (inactive) | 104% (inactive) | 106% | 102% |
| Cc1ccccc1CN1CCSc2sccc2C1=O | 95.9% (inactive) | 94.2% | 97.3% | 106% (inactive) | 105% | 113% | 95.7% (inactive) | 97.2% (inactive) | 97.8% (inactive) | 94.8% | 98.7% |
| COc1cc(/C=C2\C(=O)ON=C2c2ccccc2)cc(Br)c1O | 92.7% (inactive) | 95.6% | 88.3% | 114% (inactive) | 113% | 115% | 99.3% (inactive) | 92.7% (inactive) | 94.4% (inactive) | 95.8% | 89.3% |
| C=CCOc1ccc(C(=O)/C=C2/C(=O)Nc3ccccc32)cc1 | 97.6% (inactive) | 93.6% | 97.2% | 113% (inactive) | 108% | 117% | 111% (inactive) | 112% (inactive) | 95.2% (inactive) | 93.2% | 93.4% |
| COc1ccc(C2CC(c3ccccc3)=NN2S(=O)(=O)c2ccccc2)cc1 (centres undefined) | 101% (inactive) | 102% | 101% | 113% (inactive) | 110% | 112% | 146% (inactive) | 104% (inactive) | 141% (inactive) | 143% | 136% |
| c1ccc(Cn2ncc3ccccc32)cc1 | 100% (inactive) | 101% | 101% | 94.2% (inactive) | 92.2% | 93.6% | 99.5% (inactive) | 96.2% (inactive) | 97.8% (inactive) | 98.3% | 96.8% |
| CCOc1ccccc1C1N=C(c2ccc(OC)cc2)CC(c2ccccc2O)N1 (centres undefined) | 102% (inactive) | 103% | 100% | 106% (inactive) | 99.7% | 109% | 105% (inactive) | 102% (inactive) | 110% (inactive) | 108% | 109% |
| CN1C(=O)c2cccc3c(Cl)ccc(c23)C1=O | 97.8% (inactive) | 95.7% | 98% | 107% (inactive) | 107% | 107% | 105% (inactive) | 92.4% (inactive) | 97.3% (inactive) | 95.6% | 98.1% |
| CCc1nnc(NC(=O)CSc2nnc(C3CCCCC3)n2-c2cccc(Cl)c2)s1 | 98.2% (inactive) | 98.5% | 98.6% | 100% (inactive) | 99.3% | 99.5% | 102% (inactive) | 101% (inactive) | 101% (inactive) | 102% | 100% |
| Cc1c(C(=O)Nc2ccccc2)cnn1-c1ccccc1 | 98.2% (inactive) | 97.4% | 99.2% | 103% (inactive) | 101% | 105% | 105% (inactive) | 96.8% (inactive) | 104% (inactive) | 97.2% | 103% |
| O=C1CCN(S(=O)(=O)c2ccccc2)C2CCCCC12 (centres undefined) | 98% (inactive) | 97.8% | 98.1% | 102% (inactive) | 102% | 100% | 106% (inactive) | 100% (inactive) | 108% (inactive) | 104% | 101% |
| O=C(NNC(=S)NC(=O)C12CC3CC(CC(C3)C1)C2)c1ccncc1 | 109% (inactive) | 115% | 106% | 137% (inactive) | 125% | 136% | 112% (inactive) | 97.3% (inactive) | 115% (inactive) | 124% | 106% |
